Source: ChEMBL document CHEMBL2046324, “Synthesis and biological evaluation of 1-arylsulfonyl-5-(N-hydroxyacrylamide)indoles as potent histone deacetylase inhibitors with antitumor activity in vivo” (J Med Chem, 2012)
Converted amounts (≈) assume the structure as drawn.

Key:
A549 [1] = experiment: Antitumor activity against human A549 cells xenografted in nude mouse assessed as tumor growth delay at 100 mg/kg, po administered QD till end point; assay type: functional
cells = assay type: functional, Hep 3B2; conditions: Homo sapiens, Hep3B, 48 h
CYP1A2 = target: T1, CYP1A2 (Homo sapiens, UniProt P05177); experiment: Inhibition of CYP1A2 at 10 uM; assay type: ADME
T1 sequence (P05177 whole entry): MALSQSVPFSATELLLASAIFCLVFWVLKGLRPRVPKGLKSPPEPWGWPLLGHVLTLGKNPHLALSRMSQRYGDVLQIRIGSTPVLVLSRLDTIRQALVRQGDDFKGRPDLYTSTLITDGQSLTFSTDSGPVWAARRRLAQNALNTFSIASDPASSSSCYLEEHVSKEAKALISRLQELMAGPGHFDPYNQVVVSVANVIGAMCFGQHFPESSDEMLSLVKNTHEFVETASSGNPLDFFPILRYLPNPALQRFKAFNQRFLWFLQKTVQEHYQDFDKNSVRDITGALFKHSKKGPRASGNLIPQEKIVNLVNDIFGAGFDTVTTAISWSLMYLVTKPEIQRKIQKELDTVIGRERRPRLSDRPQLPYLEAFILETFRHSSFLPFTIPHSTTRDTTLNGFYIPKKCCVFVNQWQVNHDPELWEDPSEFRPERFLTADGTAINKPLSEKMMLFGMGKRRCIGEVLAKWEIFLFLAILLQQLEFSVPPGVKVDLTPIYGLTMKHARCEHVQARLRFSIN

PC-3 = experiment: cells; assay type: functional; conditions: Homo sapiens, PC-3, 48 h
Tubulin (Homo sapiens) [2] = target: T2, Tubulin (Homo sapiens) (UniProt P68371+Q9H4B7+P0DPH7+P68366+Q13509+Q71U36+P04350+Q3ZCM7+P07437+P68363+Q9BQE3+Q6PEY2+Q13885+Q9BVA1+Q9BUF5); experiment: Inhibition of HDAC in human PC3 cells assessed as tubulin acetylation after 48 hrs by Western blot analysis; conditions: PC-3
[3] = Half life in Sprague-Dawley rat at 2 mg/kg, iv; assay type: ADME, organism-based; set-up: dose 2 mg/kg, route intravenous; conditions: in vivo
Procedure, shortened: (§1)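 Male Sprague-Dawley rats (250–350 g, 8–10 weeks), three per group. Single 2 mg/kg iv bolus into the jugular vein in PEG400/DMSO (80:20, v/v), or 20 mg/kg orally in 1% carboxymethyl cellulose plus 0.5% Tween 80. Plasma was assayed by LC-MS/MS (MRM) and analysed noncompartmentally.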

CYP2C19 = CYP2C19 (Homo sapiens, UniProt P33261); experiment: Inhibition of CYP2C19 at 10 uM; assay type: ADME
Chain of CYP2C19 (P33261 whole entry): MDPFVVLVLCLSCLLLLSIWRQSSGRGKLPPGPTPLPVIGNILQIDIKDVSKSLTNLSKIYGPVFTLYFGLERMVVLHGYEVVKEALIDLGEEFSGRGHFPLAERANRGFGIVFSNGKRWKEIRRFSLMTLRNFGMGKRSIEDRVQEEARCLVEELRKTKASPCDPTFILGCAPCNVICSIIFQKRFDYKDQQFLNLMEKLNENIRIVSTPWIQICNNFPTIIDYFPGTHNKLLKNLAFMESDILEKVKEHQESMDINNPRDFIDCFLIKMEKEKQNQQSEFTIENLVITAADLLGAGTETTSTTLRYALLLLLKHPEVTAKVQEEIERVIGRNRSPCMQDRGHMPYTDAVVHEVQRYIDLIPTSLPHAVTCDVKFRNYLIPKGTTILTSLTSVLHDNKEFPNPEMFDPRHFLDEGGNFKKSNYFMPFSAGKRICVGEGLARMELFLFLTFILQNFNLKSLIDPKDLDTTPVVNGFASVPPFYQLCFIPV

[4] = AUC (0 to infinity) in Sprague-Dawley rat at 2 mg/kg, iv; assay type: ADME, organism-based; set-up: dose 2 mg/kg, route intravenous, time infinity; conditions: plasma; procedure, shortened: as §1
CYP2E1 = CYP2E1 (Homo sapiens, UniProt P05181); experiment: Inhibition of CYP2E1 at 10 uM; assay type: ADME
Chain of CYP2E1 (P05181 whole entry): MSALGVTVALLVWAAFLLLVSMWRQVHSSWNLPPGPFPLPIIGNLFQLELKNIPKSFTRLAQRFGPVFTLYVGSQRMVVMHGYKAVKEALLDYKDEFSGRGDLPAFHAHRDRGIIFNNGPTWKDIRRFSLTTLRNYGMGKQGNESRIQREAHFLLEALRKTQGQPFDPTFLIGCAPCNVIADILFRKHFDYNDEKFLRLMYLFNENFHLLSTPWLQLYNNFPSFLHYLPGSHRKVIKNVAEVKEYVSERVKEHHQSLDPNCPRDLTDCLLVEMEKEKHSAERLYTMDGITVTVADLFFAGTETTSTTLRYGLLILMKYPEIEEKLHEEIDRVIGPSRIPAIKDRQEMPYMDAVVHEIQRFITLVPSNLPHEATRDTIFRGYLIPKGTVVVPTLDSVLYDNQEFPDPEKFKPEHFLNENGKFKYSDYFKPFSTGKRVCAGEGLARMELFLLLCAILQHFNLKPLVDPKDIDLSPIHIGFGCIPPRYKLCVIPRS

[5] = Half life in Sprague-Dawley rat at 20 mg/kg, po; assay type: ADME, organism-based; set-up: dose 20 mg/kg, route oral; conditions: in vivo; procedure, shortened: as §1
Mus musculus [6] = experiment: Toxicity in nude mouse bearing human A549 cells assessed as adverse effects at 200 mg/kg, po QD; assay type: organism-based; set-up: dose 200 mg/kg, route oral; conditions: in vivo
A549 [7] = experiment: Antitumor activity against human A549 cells xenografted in nude mouse assessed as tumor growth delay at 200 mg/kg, po administered QD till end point; assay type: functional
Procedure, shortened: (§2)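 At about 65 mm³ they were randomized, seven per group, and dosed po daily at 10 mL/kg in 0.5% carboxymethyl cellulose until a 1000 mm³ end point. Volume was w²l/2. TTE came from linear regression of log volume; TGD = T − C and %TGD = (T − C)/C × 100.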

CYP2D6 = CYP2D6 (Homo sapiens, UniProt P10635); experiment: Inhibition of CYP2D6 at 10 uM; assay type: ADME
Chain of CYP2D6 (P10635 whole entry): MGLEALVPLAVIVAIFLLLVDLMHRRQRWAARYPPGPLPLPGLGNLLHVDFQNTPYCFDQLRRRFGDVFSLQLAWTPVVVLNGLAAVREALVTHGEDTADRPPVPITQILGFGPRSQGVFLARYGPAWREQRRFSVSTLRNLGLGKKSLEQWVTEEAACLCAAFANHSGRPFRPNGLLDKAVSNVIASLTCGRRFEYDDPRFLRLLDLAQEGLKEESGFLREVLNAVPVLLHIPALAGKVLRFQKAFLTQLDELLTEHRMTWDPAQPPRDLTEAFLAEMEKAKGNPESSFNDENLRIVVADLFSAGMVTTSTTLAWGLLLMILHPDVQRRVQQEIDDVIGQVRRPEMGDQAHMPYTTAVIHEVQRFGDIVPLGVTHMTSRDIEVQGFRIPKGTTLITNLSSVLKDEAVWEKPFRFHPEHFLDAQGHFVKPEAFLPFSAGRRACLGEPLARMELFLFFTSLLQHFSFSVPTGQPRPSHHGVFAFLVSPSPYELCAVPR

CYP2C8 = target: T3, CYP2C8 (Homo sapiens, UniProt P10632); experiment: Inhibition of CYP2C8 at 10 uM; assay type: ADME
T3 sequence (P10632 whole entry): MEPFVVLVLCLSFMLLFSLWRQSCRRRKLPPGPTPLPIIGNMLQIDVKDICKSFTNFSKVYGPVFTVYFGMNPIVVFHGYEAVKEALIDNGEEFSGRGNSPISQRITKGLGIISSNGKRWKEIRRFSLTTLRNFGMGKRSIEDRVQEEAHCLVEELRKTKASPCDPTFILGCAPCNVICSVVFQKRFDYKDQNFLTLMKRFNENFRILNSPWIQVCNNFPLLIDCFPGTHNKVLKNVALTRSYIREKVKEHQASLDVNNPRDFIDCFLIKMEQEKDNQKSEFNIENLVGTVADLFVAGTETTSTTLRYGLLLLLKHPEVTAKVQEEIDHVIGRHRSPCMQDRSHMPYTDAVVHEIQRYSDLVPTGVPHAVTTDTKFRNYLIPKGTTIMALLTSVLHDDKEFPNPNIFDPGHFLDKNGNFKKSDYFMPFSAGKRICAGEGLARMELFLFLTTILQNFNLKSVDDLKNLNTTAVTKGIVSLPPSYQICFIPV

[8] = Volume of distribution at steady state in Sprague-Dawley rat at 2 mg/kg, iv; assay type: ADME, organism-based; set-up: dose 2 mg/kg, route intravenous; conditions: in vivo, read-out: Vdss; procedure, shortened: as §1
[9] = Cmax in Sprague-Dawley rat at 20 mg/kg, po; assay type: ADME, organism-based; set-up: dose 20 mg/kg, route oral; conditions: in vivo; procedure, shortened: as §1
A549 [10] = experiment: Antitumor activity against human A549 cells xenografted in nude mouse assessed as tumor growth inhibition at 200 mg/kg, po administered QD till end point; assay type: functional; conditions: read-out: GI
Mus musculus [11] = experiment: Toxicity in nude mouse bearing human A549 cells assessed as body weight change at 100 mg/kg, po QD; assay type: organism-based; set-up: dose 100 mg/kg, route oral; conditions: in vivo
Procedure, shortened: (§3)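 Nude mice bearing sc A549 xenografts were dosed po daily in 0.5% carboxymethyl cellulose at 10 mL/kg, scaled to body weight.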

[12] = Tmax in Sprague-Dawley rat at 20 mg/kg, po; assay type: ADME, organism-based; set-up: dose 20 mg/kg, route oral; conditions: in vivo; procedure, shortened: as §1
A549 [13] = experiment: Growth inhibition of human A549 cells after 48 hrs by SRB assay; assay type: functional; conditions: Homo sapiens, A549, 48 h
Procedure, shortened: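 A549 cells were grown in RPMI 1640 with 10% FBS and 2 mM glutamine at 37 °C in 5% CO₂, then seeded in medium with 5% FBS. A 24 h TCA-fixed plate gave T₀. Cells were exposed to compound or DMSO for 48 h, fixed with 10% TCA and stained with 0.4% SRB; bound dye was solubilized in 10 mM Tris and read at 515 nm. GI₅₀ was the concentration halving net protein increase. At least three independent experiments.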

Mus musculus [14] = experiment: Toxicity in nude mouse bearing human A549 cells assessed as body weight change at 200 mg/kg, po QD; assay type: organism-based; set-up: dose 200 mg/kg, route oral; conditions: in vivo; procedure, shortened: as §3
A549 [15] = experiment: Antitumor activity against human A549 cells xenografted in nude mouse assessed as tumor growth inhibition at 100 mg/kg, po administered QD till end point; assay type: functional; conditions: read-out: GI
Procedure, shortened: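 A549 sc xenografts in female nude mice, seven per group, dosed po daily in 0.5% carboxymethyl cellulose (10 mL/kg) to a 1000 mm³ end point. Tumor volume was w²l/2. TGI was expressed as % T/C of tumor volumes, treated versus control, and compared with control by P value at the indicated days.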

A549 [16] = experiment: Antitumor activity against human A549 cells xenografted in po dosed nude mouse assessed as tumor growth delay administered QD till end point; assay type: functional, organism-based
A549 [17] = experiment: Antitumor activity against human A549 cells xenografted in nude mouse assessed as time to end point at 200 mg/kg, po administered QD till end point; assay type: functional; procedure, shortened: as §2
CYP3A4 = CYP3A4 (Homo sapiens, UniProt P08684); experiment: Inhibition of CYP3A4 at 10 uM; assay type: ADME
Chain of CYP3A4 (P08684 whole entry): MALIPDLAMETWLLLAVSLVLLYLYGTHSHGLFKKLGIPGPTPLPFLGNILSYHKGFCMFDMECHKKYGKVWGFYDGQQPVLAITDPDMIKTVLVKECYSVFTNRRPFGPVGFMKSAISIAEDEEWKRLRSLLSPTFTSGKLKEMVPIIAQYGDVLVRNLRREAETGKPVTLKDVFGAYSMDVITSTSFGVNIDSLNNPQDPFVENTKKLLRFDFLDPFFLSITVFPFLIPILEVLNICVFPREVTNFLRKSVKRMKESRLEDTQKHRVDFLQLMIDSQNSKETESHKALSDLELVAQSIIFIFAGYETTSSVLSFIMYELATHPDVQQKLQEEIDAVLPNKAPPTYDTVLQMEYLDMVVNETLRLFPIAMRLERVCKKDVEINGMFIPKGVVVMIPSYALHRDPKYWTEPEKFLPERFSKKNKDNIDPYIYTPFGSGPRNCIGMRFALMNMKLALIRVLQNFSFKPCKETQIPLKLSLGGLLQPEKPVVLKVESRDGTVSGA

[18] = Solubility of the compound in water after 24 hrs by HPLC analysis; assay type: physicochemical
CYP2C9 = CYP2C9 (Homo sapiens, UniProt P11712); experiment: Inhibition of CYP2C9 at 10 uM; assay type: ADME
Chain of CYP2C9 (P11712 whole entry): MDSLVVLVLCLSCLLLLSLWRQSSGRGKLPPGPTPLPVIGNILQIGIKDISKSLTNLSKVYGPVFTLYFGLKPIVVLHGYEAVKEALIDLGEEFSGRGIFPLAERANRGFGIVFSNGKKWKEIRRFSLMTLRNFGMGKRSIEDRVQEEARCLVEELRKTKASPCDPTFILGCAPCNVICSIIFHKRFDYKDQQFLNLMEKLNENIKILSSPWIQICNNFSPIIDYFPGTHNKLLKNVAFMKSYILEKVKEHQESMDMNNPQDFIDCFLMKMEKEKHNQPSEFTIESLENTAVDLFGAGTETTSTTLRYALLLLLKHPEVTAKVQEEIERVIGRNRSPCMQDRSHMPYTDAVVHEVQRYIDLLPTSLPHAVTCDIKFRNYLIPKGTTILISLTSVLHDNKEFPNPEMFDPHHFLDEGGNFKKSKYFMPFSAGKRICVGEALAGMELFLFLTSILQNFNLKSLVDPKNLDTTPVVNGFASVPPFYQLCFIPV

[19] = Clearance in Sprague-Dawley rat at 2 mg/kg, iv; assay type: ADME, organism-based; set-up: dose 2 mg/kg, route intravenous; conditions: in vivo; procedure, shortened: as §1
Tubulin (Homo sapiens) [20] = target: T2, Tubulin (Homo sapiens); experiment: Inhibition of HDAC in human A549 cells assessed as tubulin acetylation after 48 hrs by Western blot analysis
[21] = AUC (0 to infinity) in Sprague-Dawley rat at 20 mg/kg, po; assay type: ADME, organism-based; set-up: time infinity, dose 20 mg/kg, route oral; conditions: plasma; procedure, shortened: as §1
MDA-MB-231 = experiment: cells; assay type: functional; conditions: Homo sapiens, MDA-MB-231, 48 h
[22] = Oral bioavailability in Sprague-Dawley rat at 20 mg/kg; assay type: ADME, organism-based; conditions: in vivo; procedure, shortened: as §1
[23] = Solubility of the compound in EtOH after 24 hrs by HPLC analysis; assay type: physicochemical
A549 [24] = experiment: Antitumor activity against human A549 cells xenografted in nude mouse assessed as time to end point at 100 mg/kg, po administered QD till end point; assay type: functional
Mus musculus [25] = experiment: Toxicity in nude mouse bearing human A549 cells assessed as adverse effects at 100 mg/kg, po QD; assay type: organism-based; set-up: dose 100 mg/kg, route oral; conditions: in vivo

inhibition at 10 µM (CYP1A2): 51%
GI50 (PC-3): 620 nM
inhibition (Tubulin (Homo sapiens) [2]): Dose-dependent effect
half-life [3]: 2.6 h
inhibition at 10 µM (CYP2C19): 78%
AUC(0-inf) [4]: 927 ng·h/mL
inhibition at 10 µM (CYP2E1): 22%
half-life [5]: 5.5 h
inhibition at 10 µM (CYP2D6): 31%
inhibition at 10 µM (CYP2C8): 78%
Vd [8]: 2.1 L/kg
Cmax [9]: 217 ng/mL
Tmax [12]: 1.7 h
GI50 (A549 [13]): 1020 nM
inhibition at 10 µM (CYP3A4): 65%
solubility at 24 h [18]: < 1 µg/mL
inhibition at 10 µM (CYP2C9): 22%
clearance [19]: 35.5 mL/min/kg
inhibition (Tubulin (Homo sapiens) [20]): Dose-dependent effect
AUC(0-inf) [21]: 916 ng·h/mL
GI50 (MDA-MB-231): 480 nM
bioavailability [22]: 10%
solubility at 24 h [23]: 939 µg/mL (≈ 2740 µM)
Structure (SMILES): O=C(/C=C/c1ccc2c(ccn2S(=O)(=O)c2ccccc2)c1)NO
Activity (A549 [1]): 34%
GI50 (cells): 410 nM
Activity (Mus musculus [6]): Non-toxic
Activity (A549 [7]): 47%
inhibition in vivo at 200 mg/kg (A549 [10]): 32.1%
Activity (Mus musculus [11]): Non-toxic
Activity (Mus musculus [14]): Non-toxic
inhibition in vivo at 100 mg/kg (A549 [15]): 15%
Activity (A549 [16]): Dose-dependent effect
Time (A549 [17]): 39.8 days
Time (A549 [24]): 36.2 days
Activity (Mus musculus [25]): Non-toxic
